Source: article PMC11078286 (Therapeutic Drug Monitoring, 2024)

Legend:
Autosampler [1] = type: in vitro ADME, human; conditions: DBS, n = 6
Procedure, shortened: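 DBS QC samples were made by filling hemaPEN capillaries from a blood drop onto precut disks and drying 1 hour at RT. Each spot (2.74 μL) was extracted in 350 µL ACN plus I.S. (30 ng/mL), vortexed, centrifuged at 15,000g, then shaken 1 hour at RT. Processed extracts were held in the autosampler at 4°C for 24 hours. Six replicates were read by UHPLC-MS/MS in positive MRM mode, with relative error taken against nominal.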

Autosampler [2] = type: in vitro ADME, human; conditions: plasma, n = 6
[3] = ref Rood et al, 30; cited from earlier work
CYP3A4 = conditions: preclinical data; cited from earlier work
Freeze–thaw stability [4] = type: in vitro ADME, human; conditions: DBS, 3 F/T cycles, n = 6
Procedure, shortened: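 QC samples were kept 8 hours at RT, then put through 3 freeze–thaw cycles: thaw 2 hours at RT, refreeze at −80°C for at least 12 hours. Plasma (20 µL) with I.S. was protein-precipitated with water/ACN and centrifuged 15,000g for 10 min. A DBS spot was extracted in ACN with I.S. and centrifuged 15,000g for 5 min. Six replicates were run on UHPLC-MS/MS, with relative error versus nominal.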

[5] = Bland–Altman comparison of plasma and hemaPEN DBS concentrations; type: in vivo, human; conditions: 15 patients with NSCLC
Procedure, shortened: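 Paired trough samples came from each patient: a finger-prick hemaPEN DBS, and venous EDTA blood drawn within 10 min that was spun at 2000g for 10 min, with plasma stored at −80°C. Both matrices were quantified by UHPLC-MS/MS, with AZ7550 calibrated using the labelled [¹³C²H₃] standard. Plasma and DBS values were compared by Bland–Altman analysis, with limits of agreement at ±1.96 SD of the mean difference.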

Freeze–thaw stability [6] = type: in vitro ADME, human; conditions: plasma, 3 F/T cycles, n = 6
Long-term stability [7] = type: in vitro ADME, human; conditions: plasma, Long-term (−80 degrees) for 30 d, n = 6
Procedure, shortened: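 QC samples were stored at −80°C for 30 days before analysis. Plasma (20 µL) with I.S. (30 ng/mL) was precipitated with 150 µL water and 650 µL ACN, vortexed 5 min and centrifuged at 15,000g for 10 min. A hemaPEN DBS spot was extracted in 350 µL ACN with I.S. and centrifuged at 15,000g for 5 min. There were six replicates, 1 µL was injected for UHPLC-MS/MS MRM, and relative error was calculated versus nominal.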

Long-term stability [8] = type: in vitro ADME, human; conditions: DBS, Long-term (−80 degrees) for 30 d, n = 6
EGFR/T790M = conditions: cited from earlier work

C=CC(=O)Nc1cc(Nc2nccc(-c3cn(C)c4ccccc34)n2)c(OC)cc1N(C)CCN(C)C [Osimertinib]
Mean (measured concentration, stability) (Autosampler [1]; nominal 1 ng/mL (LLOQ)): 1.07 | RE (stability) (Autosampler [1]; nominal 1 ng/mL (LLOQ)): 7.15% | Mean (measured concentration, stability) (Autosampler [1]; nominal 3 ng/mL (LQC)): 2.96 | RE (stability) (Autosampler [1]; nominal 3 ng/mL (LQC)): −1.11% | Mean (measured concentration, stability) (Autosampler [1]; nominal 30 ng/mL (MQC)): 29.31 | RE (stability) (Autosampler [1]; nominal 30 ng/mL (MQC)): −2.7% | Mean (measured concentration, stability) (Autosampler [1]; nominal 270 ng/mL (HQC)): 271.88 | RE (stability) (Autosampler [1]; nominal 270 ng/mL (HQC)): 0.69% | Mean (measured concentration, stability) (Autosampler [2]; nominal 1 ng/mL (LLOQ)): 1.04 | RE (stability) (Autosampler [2]; nominal 1 ng/mL (LLOQ)): 7.21% | Mean (measured concentration, stability) (Autosampler [2]; nominal 3 ng/mL (LQC)): 2.96 | RE (stability) (Autosampler [2]; nominal 3 ng/mL (LQC)): −1.01% | Mean (measured concentration, stability) (Autosampler [2]; nominal 30 ng/mL (MQC)): 29.32 | RE (stability) (Autosampler [2]; nominal 30 ng/mL (MQC)): −2.3% | Mean (measured concentration, stability) (Autosampler [2]; nominal 270 ng/mL (HQC)): 279.56 | RE (stability) (Autosampler [2]; nominal 270 ng/mL (HQC)): 0.58% | Degradation at RT [3]: rapid degradation | Metabolizing enzyme (CYP3A4): principally metabolized by cytochrome P450 (CYP3A4) | Mean (measured concentration, stability) (Freeze–thaw stability [4]; nominal 1 ng/mL (LLOQ)): 1.06 | RE (stability) (Freeze–thaw stability [4]; nominal 1 ng/mL (LLOQ)): 8.95% | Mean (measured concentration, stability) (Freeze–thaw stability [4]; nominal 3 ng/mL (LQC)): 3.01 | RE (stability) (Freeze–thaw stability [4]; nominal 3 ng/mL (LQC)): −0.43% | Mean (measured concentration, stability) (Freeze–thaw stability [4]; nominal 30 ng/mL (MQC)): 29.34 | RE (stability) (Freeze–thaw stability [4]; nominal 30 ng/mL (MQC)): −2.24% | Mean (measured concentration, stability) (Freeze–thaw stability [4]; nominal 270 ng/mL (HQC)): 271.92 | RE (stability) (Freeze–thaw stability [4]; nominal 270 ng/mL (HQC)): 0.24% | Mean concentration difference between plasma and hemaPEN DBS (Bland–Altman) [5]: 0.4% | Mean (measured concentration, stability) (Freeze–thaw stability [6]; nominal 1 ng/mL (LLOQ)): 1.14 | RE (stability) (Freeze–thaw stability [6]; nominal 1 ng/mL (LLOQ)): 10.47% | Mean (measured concentration, stability) (Freeze–thaw stability [6]; nominal 3 ng/mL (LQC)): 3.02 | RE (stability) (Freeze–thaw stability [6]; nominal 3 ng/mL (LQC)): 0.07% | Mean (measured concentration, stability) (Freeze–thaw stability [6]; nominal 30 ng/mL (MQC)): 28.84 | RE (stability) (Freeze–thaw stability [6]; nominal 30 ng/mL (MQC)): −3.85% | Mean (measured concentration, stability) (Freeze–thaw stability [6]; nominal 270 ng/mL (HQC)): 269.25 | RE (stability) (Freeze–thaw stability [6]; nominal 270 ng/mL (HQC)): −0.27% | Mean (measured concentration, stability) (Long-term stability [7]; nominal 1 ng/mL (LLOQ)): 1.15 | RE (stability) (Long-term stability [7]; nominal 1 ng/mL (LLOQ)): 15.47% | Mean (measured concentration, stability) (Long-term stability [7]; nominal 3 ng/mL (LQC)): 2.91 | RE (stability) (Long-term stability [7]; nominal 3 ng/mL (LQC)): −2.7% | Mean (measured concentration, stability) (Long-term stability [7]; nominal 30 ng/mL (MQC)): 29.39 | RE (stability) (Long-term stability [7]; nominal 30 ng/mL (MQC)): −2.02% | Mean (measured concentration, stability) (Long-term stability [7]; nominal 270 ng/mL (HQC)): 270.31 | RE (stability) (Long-term stability [7]; nominal 270 ng/mL (HQC)): 0.11% | Mean (measured concentration, stability) (Long-term stability [8]; nominal 1 ng/mL (LLOQ)): 1.1 | RE (stability) (Long-term stability [8]; nominal 1 ng/mL (LLOQ)): 10.68% | Mean (measured concentration, stability) (Long-term stability [8]; nominal 3 ng/mL (LQC)): 2.91 | RE (stability) (Long-term stability [8]; nominal 3 ng/mL (LQC)): 0.14% | Mean (measured concentration, stability) (Long-term stability [8]; nominal 30 ng/mL (MQC)): 30.08 | RE (stability) (Long-term stability [8]; nominal 30 ng/mL (MQC)): −2.18% | Mean (measured concentration, stability) (Long-term stability [8]; nominal 270 ng/mL (HQC)): 269.97 | RE (stability) (Long-term stability [8]; nominal 270 ng/mL (HQC)): 0.71% | Greater potency toward mutated EGFR/T790M than wild-type EGFR (EGFR/T790M): 200 ×
